Experimental data reported in ChEMBL document CHEMBL2150863, “Synthesis pharmacological evaluation and docking studies of pyrimidine derivatives” (Eur J Med Chem, 2012).
In brackets after ≈: the same amount, converted by molar mass.

What was measured:
[1] = test system: Mus musculus; assay: Analgesic activity in mouse assessed as inhibition of acetic-acid induced writhing at 10 mg/kg administered 15 mins prior to acetic acid-challenge measured for 15 mins relative to vehicle-treated control; assay type: functional
In short: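 Mice, at least six per group. Test compounds given at 10 mg/kg; acetic acid solution given 15 min later. Writhing is scored as abdominal contractions, trunk twists and hind-limb extensions. Percent inhibition of pain = (1 − Vt/Vc) × 100, where Vt and Vc are mean writhing counts in the treated and control groups.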

[2] = test system: Staphylococcus aureus; assay: Antibacterial activity against Staphylococcus aureus MTCC 3160 after 24 hrs by tube dilution method; assay type: functional; settings: MTCC 3160, 24 h
In short: (§1)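 Tube dilution in Mueller-Hinton broth at pH 7.4. Two-fold serial dilutions from 1000 to 0.97 in 10% DMSO, with a DMSO-only inoculated control. Inoculum matched visually to a McFarland standard of about 1.5 × 10⁸ cells/mL. Incubation at 37 ± 1 °C for 24 h. MIC is the lowest concentration giving no growth; duplicate determinations, averaged.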

[3] = test system: Rattus norvegicus; assay: Antiinflammatory activity in rat assessed as inhibition of carrageenan-induced paw edema at 10 mg/kg, po administered 30 mins prior to carrageenan-challenge after 3 hrs relative to vehicle-treated control; assay type: functional
In short: (§2)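 Rats of 150–200 g, six per group. Oral dosing at 10 mg/kg as a suspension; controls receive 1% carboxymethylcellulose. After 30 min, 0.1 mL of 1% w/v carrageenan is injected into the left hind paw. Paw volume is measured by mercury displacement. Inhibition = (1 − Vt/Vc) × 100 from edema volumes; mean ± SEM.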

[4] = test system: Rattus norvegicus; assay: Antiinflammatory activity in rat assessed as inhibition of carrageenan-induced paw edema at 10 mg/kg, po administered 30 mins prior to carrageenan-challenge after 1 hr relative to vehicle-treated control; assay type: functional; in short: as §2
[5] = test system: Rattus norvegicus; assay: Antiinflammatory activity in rat assessed as inhibition of carrageenan-induced paw edema at 10 mg/kg, po administered 30 mins prior to carrageenan-challenge after 4 hrs relative to vehicle-treated control; assay type: functional; in short: as §2
[6] = test system: Escherichia coli; assay: Antibacterial activity against Escherichia coli MTCC 4351 after 24 hrs by tube dilution method; assay type: functional; settings: MTCC 4351, 24 h; in short: as §1
[7] = test system: Bacillus subtilis; assay: Antibacterial activity against Bacillus subtilis MTCC 441 after 24 hrs by tube dilution method; assay type: functional; settings: MTCC 441, 24 h; in short: as §1
[8] = test system: Pseudomonas aeruginosa; assay: Antibacterial activity against Pseudomonas aeruginosa MTCC 424 after 24 hrs by tube dilution method; assay type: functional; settings: MTCC 424, 24 h; in short: as §1
[9] = test system: Rattus norvegicus; assay: Antiinflammatory activity in rat assessed as inhibition of carrageenan-induced paw edema at 10 mg/kg, po administered 30 mins prior to carrageenan-challenge after 2 hrs relative to vehicle-treated control; assay type: functional; in short: as §2
[10] = test system: Aspergillus niger; assay: Antifungal activity against Aspergillus niger MTCC 282 after 48 hrs by tube dilution method; assay type: functional; settings: MTCC 282, 48 h
In short: (§3)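 Tube dilution in Sabouraud dextrose broth at pH 7.4. Two-fold serial dilutions from 1000 to 0.97 in 10% DMSO, with a solvent control. Inoculum matched visually to a McFarland standard of about 1.5 × 10⁸ cells/mL. Incubation at 25 ± 1 °C for 48 h. MIC is the tube showing no fungal growth; duplicate determinations, averaged.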

[11] = test system: Candida albicans; assay: Antifungal activity against Candida albicans MTCC 183 after 48 hrs by tube dilution method; assay type: functional; settings: MTCC 183, 48 h; in short: as §3
[12] = test system: Rattus norvegicus; assay: Ulcerogenic activity in Wistar albino rat assessed as ulcer index at 10 mg/kg, ip administered QD for 3 days; assay type: toxicity, organism-based; design: dose 10 mg/kg, route intraperitoneal; settings: in vivo, 72 h
In short: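 Wistar rats of either sex, 150–200 g, six per group. Given 10 mg/kg ip once daily for 3 days; controls receive 10% v/v Tween 80. Fasted 36 h, then pylorus ligated on day 4. Killed 4 h after ligation; stomach opened along the greater curvature and ulcer index scored; mean ± SEM.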

Structure (SMILES) | inhibition in vivo at 10 mg/kg [1] [%] | MIC [2] [µg/mL] | inhibition in vivo at 10 mg/kg [3] [%] | inhibition in vivo at 10 mg/kg [4] [%] | inhibition in vivo at 10 mg/kg [5] [%] | MIC [6] [µg/mL] | MIC [7] [µg/mL] | MIC [8] [µg/mL] | inhibition in vivo at 10 mg/kg [9] [%] | MIC [10] [µg/mL] | MIC [11] [µg/mL] | UI [12]
O=C1N=C(C2C(=O)c3ccccc3C2=O)CC(c2ccccc2)N1 (stereo not given) | 31 | 125 (≈ 393 µM) | 21 | 20 | 11 | 62.5 (≈ 196 µM) | 250 (≈ 785 µM) | 125 (≈ 393 µM) | 33 | 500 (≈ 1570 µM) | 500 (≈ 1570 µM) | 
O=C1N=C(C2C(=O)c3ccccc3C2=O)CC(c2ccccc2[N+](=O)[O-])N1 (stereo not given) | 35 | 125 (≈ 344 µM) | 26 | 11 | 32 | 31.2 (≈ 85.9 µM) | 250 (≈ 688 µM) | 250 (≈ 688 µM) | 30 | 500 (≈ 1380 µM) | 500 (≈ 1380 µM) | 
O=C1N=C(C2C(=O)c3ccccc3C2=O)CC(c2cccc([N+](=O)[O-])c2)N1 (stereo not given) | 36 | 125 (≈ 344 µM) | 21 | 27 | 12 | 250 (≈ 688 µM) | 250 (≈ 688 µM) | 250 (≈ 688 µM) | 36 | 125 (≈ 344 µM) | 500 (≈ 1380 µM) | 
O=C1N=C(C2C(=O)c3ccccc3C2=O)CC(c2ccc([N+](=O)[O-])cc2)N1 (stereo not given) | 38 | 125 (≈ 344 µM) | 19 | 16 | 18 | 500 (≈ 1380 µM) | 250 (≈ 688 µM) | 250 (≈ 688 µM) | 26 | 500 (≈ 1380 µM) | 500 (≈ 1380 µM) | 
O=C1N=C(C2C(=O)c3ccccc3C2=O)CC(c2ccc(Cl)cc2)N1 (stereo not given) | 44 | 125 (≈ 354 µM) | 31 | 15 | 34 | 125 (≈ 354 µM) | 31.2 (≈ 88.4 µM) | 62.5 (≈ 177 µM) | 19 | 125 (≈ 354 µM) | 125 (≈ 354 µM) | 1.28
CN(C)c1ccc(C2CC(C3C(=O)c4ccccc4C3=O)=NC(=O)N2)cc1 (stereo not given) | 52 | 125 (≈ 346 µM) | 20 | 15 | 16 | 125 (≈ 346 µM) | 125 (≈ 346 µM) | 62.5 (≈ 173 µM) | 29 | 500 (≈ 1380 µM) | 500 (≈ 1380 µM) | 
COc1ccc(C2CC(C3C(=O)c4ccccc4C3=O)=NC(=O)N2)cc1 (stereo not given) | 31 | 500 (≈ 1440 µM) | 22 | 22 | 10 | 250 (≈ 718 µM) | 125 (≈ 359 µM) | 250 (≈ 718 µM) | 21 | 250 (≈ 718 µM) | 250 (≈ 718 µM) | 
O=C1N=C(C2C(=O)c3ccccc3C2=O)CC(c2ccco2)N1 (stereo not given) | 25 | 62.5 (≈ 203 µM) | 20 | 18 | 7 | 31.2 (≈ 101 µM) | 31.2 (≈ 101 µM) | 500 (≈ 1620 µM) | 25 | 62.5 (≈ 203 µM) | 62.5 (≈ 203 µM) | 
O=C1N=C(C2C(=O)c3ccccc3C2=O)CC(/C=C/c2ccccc2)N1 (stereo not given) | 16 | 62.5 (≈ 181 µM) | 18 | 17 | 16 | 125 (≈ 363 µM) | 125 (≈ 363 µM) | 250 (≈ 726 µM) | 32 | 250 (≈ 726 µM) | 250 (≈ 726 µM) | 
O=C1N=C(C2C(=O)c3ccccc3C2=O)CC(c2ccccc2O)N1 (stereo not given) | 37 | 125 (≈ 374 µM) | 19 | 24 | 16 | 500 (≈ 1500 µM) | 250 (≈ 748 µM) | 125 (≈ 374 µM) | 22 | 500 (≈ 1500 µM) | 250 (≈ 748 µM) | 
O=C1N=C(C2C(=O)c3ccccc3C2=O)CC(c2c[nH]c3ccccc23)N1 (stereo not given) | 21 | 250 (≈ 700 µM) | 12 | 19 | 12 | 250 (≈ 700 µM) | 250 (≈ 700 µM) | 125 (≈ 350 µM) | 21 | 125 (≈ 350 µM) | 500 (≈ 1400 µM) | 
COc1cc(C2CC(C3C(=O)c4ccccc4C3=O)=NC(=O)N2)ccc1O (stereo not given) | 28 | 125 (≈ 343 µM) | 26 | 20 | 11 | 500 (≈ 1370 µM) | 250 (≈ 686 µM) | 250 (≈ 686 µM) | 33 | 125 (≈ 343 µM) | 250 (≈ 686 µM) | 
CC1(C)S[C@@H]2[C@H](NC(=O)[C@H](N)c3ccccc3)C(=O)N2[C@H]1C(=O)O [AMPICILLIN] |  | 3.9 (≈ 11.2 µM) |  |  |  | 3.9 (≈ 11.2 µM) | 3.9 (≈ 11.2 µM) | 3.9 (≈ 11.2 µM) |  |  |  | 
OC(Cn1cncn1)(Cn1cncn1)c1ccc(F)cc1F [FLUCONAZOLE] |  |  |  |  |  |  |  |  |  | 7.8 (≈ 25.5 µM) | 7.8 (≈ 25.5 µM) | 
COc1ccc2c(c1)c(CC(=O)O)c(C)n2C(=O)c1ccc(Cl)cc1 [INDOMETHACIN] | 55 |  | 39 | 23 | 34 |  |  |  | 48 |  |  | 1.7
